The test system of series [1] is HT-29. Briefly: Cytotoxicity against human HT-29 cells after 24 hrs by MTT assay. Type of series: cell-based. Particulars: HT-29, 24 h; call rule not given here. In outline:
(§1)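 MTT viability assay in hERG-transfected HEK293 cells and in HT-29 cells exposed to probe. Half-maximal inhibitory concentration was derived for each cell line and reported as mean ± deviation.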

Series [2] relates to HEK293. Briefly: Cytotoxicity against human ERG transfected HEK293 cells after 24 hrs by MTT assay. It counts as cell-based. Particulars: HEK293, 24 h. The procedure, abridged: as §1
(Formazan colour is commonly taken as a measure of viable cells.)

The target in series [3] is T1, Voltage-gated inwardly rectifying potassium channel KCNH2 (Homo sapiens, UniProt Q12809). Put plainly: Displacement of [3H] dofetilide from human ERG channel expressed in HEK293 cell membranes incubated for 2 hrs by scintillation counting analysis.
The target of series [4] is T1, Voltage-gated inwardly rectifying potassium channel KCNH2. Put plainly: Binding affinity to ERG channel in human HT-29 cells assessed as fluorescence signal at 0.5 uM incubated for 10 mins by fluorescence microscopic imaging analysis. It counts as cell-based. The settings on record: ht-29, 10 min. In outline: (§2)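 Live-cell fluorescence microscopy of hERG-transfected HEK293 cells or HT-29 colorectal cancer cells incubated with probe at 0.5 μM. Images were taken in bright field and in the GFP channel. Probe photophysics were characterised at 10 μM in PBS, pH 7.4.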

Series [5] shares this target. Briefly: Binding affinity to ERG channel in human HT-29 cells assessed as fluorescence signal at 0.5 uM incubated for 10 mins by fluorescence microscopic imaging analysis in presence of astemizole. It counts as cell-based. Particulars: ht-29, 10 min. In outline: (§3)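 Competition imaging in hERG-transfected HEK293 or HT-29 cells. Cells were co-incubated with 100 μM astemizole and 0.5 μM probe, then imaged by fluorescence microscopy in bright field and the GFP channel. Cell autofluorescence, with and without astemizole, was checked separately.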

Series [6] has the same target. Put plainly: Binding affinity to human ERG channel expressed in HEK293 cells assessed as fluorescence signal at 0.5 uM incubated for 10 mins by fluorescence microscopic imaging analysis in presence of astemizole. Particulars: hek293, 10 min. Type of series: cell-based. The procedure, abridged: as §3
The target is the same in series [7]. Put plainly: Binding affinity to human ERG channel expressed in HEK293 cells assessed as fluorescence signal at 0.5 uM incubated for 10 mins by fluorescence microscopic imaging analysis. Particulars: hek293, 10 min. Type of series: cell-based. In outline:
as §2

Consider four compounds from ChEMBL document CHEMBL3804778, “Astemizole Derivatives as Fluorescent Probes for hERG Potassium Channel Imaging” (ACS Med Chem Lett, 2016).

T1 sequence (Q12809 whole entry): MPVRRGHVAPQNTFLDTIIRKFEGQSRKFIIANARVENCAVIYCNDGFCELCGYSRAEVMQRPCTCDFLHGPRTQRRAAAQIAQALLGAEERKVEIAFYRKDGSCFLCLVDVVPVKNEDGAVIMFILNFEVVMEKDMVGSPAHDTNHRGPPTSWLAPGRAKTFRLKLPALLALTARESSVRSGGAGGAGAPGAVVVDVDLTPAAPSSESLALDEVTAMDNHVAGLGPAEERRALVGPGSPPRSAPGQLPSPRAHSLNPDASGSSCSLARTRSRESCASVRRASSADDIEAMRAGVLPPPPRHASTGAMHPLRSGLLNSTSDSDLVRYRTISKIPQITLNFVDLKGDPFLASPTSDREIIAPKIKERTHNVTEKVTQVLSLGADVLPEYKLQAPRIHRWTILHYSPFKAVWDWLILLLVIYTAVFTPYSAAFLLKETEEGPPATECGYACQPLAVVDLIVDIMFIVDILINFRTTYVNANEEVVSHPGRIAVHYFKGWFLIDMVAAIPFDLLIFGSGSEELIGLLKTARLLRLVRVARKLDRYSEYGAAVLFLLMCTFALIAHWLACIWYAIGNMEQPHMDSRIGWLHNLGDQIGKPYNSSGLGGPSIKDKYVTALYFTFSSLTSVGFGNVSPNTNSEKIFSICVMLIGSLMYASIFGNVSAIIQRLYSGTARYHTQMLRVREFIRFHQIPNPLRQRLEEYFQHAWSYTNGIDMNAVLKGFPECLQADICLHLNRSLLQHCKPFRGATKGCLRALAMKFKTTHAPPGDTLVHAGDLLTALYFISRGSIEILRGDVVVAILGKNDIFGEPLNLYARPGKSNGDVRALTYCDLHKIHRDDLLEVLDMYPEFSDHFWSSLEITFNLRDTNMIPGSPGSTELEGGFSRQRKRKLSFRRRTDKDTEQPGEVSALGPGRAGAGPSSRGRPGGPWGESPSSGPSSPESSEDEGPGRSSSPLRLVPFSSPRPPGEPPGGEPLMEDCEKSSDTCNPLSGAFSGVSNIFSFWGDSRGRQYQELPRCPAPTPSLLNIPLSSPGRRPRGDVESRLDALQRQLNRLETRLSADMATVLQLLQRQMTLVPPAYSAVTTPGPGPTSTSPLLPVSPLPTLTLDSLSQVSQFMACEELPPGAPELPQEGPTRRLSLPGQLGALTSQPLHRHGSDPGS

As usually defined, the IC50 is the concentration that inhibits the measured activity by half. Lower therefore signals higher potency. In the case of `CCN(CC)c1ccc2cc(C(=O)NCCCCN3CCC(Nc4nc5ccccc5n4Cc4ccc(F)cc4)CC3)c(=O)oc2c1`, the values for the IC50 in series [1] and in series [2] were 9.9 µM and 4.7 µM, respectively.

Turning to `CC(=O)Nc1ccc2c3c(cccc13)C(=O)N(CCCCN1CCC(Nc3nc4ccccc4n3Cc3ccc(F)cc3)CC1)C2=O`, the half-inhibitory concentration (IC50) in series [1] was found to be 18.6 µM; in series [2], 7.2 µM.

As a reminder, the Ki is the dissociation constant of the complex between target and ligand, obtained from inhibition or displacement. For the compound `O=[N+]([O-])c1ccc(NCCCCN2CCC(Nc3nc4ccccc4n3Cc3ccc(F)cc3)CC2)c2nonc12`, the IC50 worked out at 0.025 µM in series [3], 36.1 µM in series [1] and 12.5 µM in series [2]. In addition, the affinity in series [3], expressed as Ki, was 0.012 µM. Further, the Activity entry in series [4] was “Active”; in series [5] it was “Not Active”; in series [6], “Not Active”; in series [7], “Active”.

As to `COc1ccc(CCN2CCC(Nc3nc4ccccc4n3Cc3ccc(F)cc3)CC2)cc1` [ASTEMIZOLE], the IC50 in series [1] amounted to 15.4 µM; in series [2], 5.1 µM.
